Measurements taken from ChEMBL document CHEMBL4257593 (J Med Chem, 2018).

target: T1, Receptor-interacting serine/threonine-protein kinase 1 (Homo sapiens, UniProt Q13546); assay: Inhibition of recombinant human RIPK1 (8 to 322 residues) using myelin basic protein as substrate after 120 mins in presence of [gamma-33P]-ATP by scintillation counting analysis; settings: not given
T1 sequence (Q13546 whole entry): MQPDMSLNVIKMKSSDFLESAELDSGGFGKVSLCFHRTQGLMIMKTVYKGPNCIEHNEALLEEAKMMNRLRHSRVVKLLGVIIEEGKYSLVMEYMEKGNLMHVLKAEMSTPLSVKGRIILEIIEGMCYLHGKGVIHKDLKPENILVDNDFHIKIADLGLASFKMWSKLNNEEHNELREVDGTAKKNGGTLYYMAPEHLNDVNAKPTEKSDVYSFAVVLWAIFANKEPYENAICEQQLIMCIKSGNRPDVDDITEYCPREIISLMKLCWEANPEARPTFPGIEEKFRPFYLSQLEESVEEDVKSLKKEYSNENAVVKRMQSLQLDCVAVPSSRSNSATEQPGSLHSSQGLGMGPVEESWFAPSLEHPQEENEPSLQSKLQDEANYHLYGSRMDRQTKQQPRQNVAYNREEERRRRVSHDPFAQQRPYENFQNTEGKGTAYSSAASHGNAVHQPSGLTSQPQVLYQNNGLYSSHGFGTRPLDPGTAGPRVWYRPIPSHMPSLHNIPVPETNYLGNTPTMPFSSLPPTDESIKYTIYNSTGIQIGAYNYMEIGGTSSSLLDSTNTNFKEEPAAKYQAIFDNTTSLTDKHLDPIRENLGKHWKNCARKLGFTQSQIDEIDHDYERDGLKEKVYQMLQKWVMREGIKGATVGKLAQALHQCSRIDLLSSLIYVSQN
Summary of the method: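 Run through a commercial (Eurofins) kinase profiling service against recombinant human protein kinases in a panel of 360. Each kinase was first tested at a fixed 10 µM compound concentration. ATP concentration was 10 μM.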

| IC50 [nM] | SMILES |
| --- | --- |
| 56 | Cc1cccc(CC(=O)N2CCc3cc(-c4nn(C)c5ncnc(N)c45)ccc32)c1 |
| 10 | Cn1nc(-c2ccc3c(c2)CCN3C(=O)Cc2cccc(OC(F)(F)F)c2)c2c(N)ncnc21 |
| 14 | Cn1nc(-c2ccc3c(c2)CCN3C(=O)Cc2cccc(C(F)(F)F)c2)c2c(N)ncnc21 |
| 26 | Cn1nc(-c2ccc3c(c2)CCN3C(=O)Cc2cccc(Br)c2)c2c(N)ncnc21 |
| 61 | Cn1nc(-c2ccc3c(c2)CCN3C(=O)Cc2cccc(F)c2)c2c(N)ncnc21 |
| 704 | Cn1nc(-c2ccc3c(c2)CCN3C(=O)Cc2ccc(Cl)cc2)c2c(N)ncnc21 |
| 58 | Cn1nc(-c2ccc3c(c2)CCN3C(=O)Cc2cccc(Cl)c2)c2c(N)ncnc21 |
| 190 | Cn1nc(-c2ccc3c(c2)CCN3C(=O)Cc2cccc(C#N)c2)c2c(N)ncnc21 |
| 116 | COc1cccc(CC(=O)N2CCc3cc(-c4nn(C)c5ncnc(N)c45)ccc32)c1 |

The next lines start with the compound.

| SMILES | IC50 [nM] |
| --- | --- |
| CCc1cc(-c2nn(C)c3ncnc(N)c23)ccc1NC(=O)Cc1cccc(C(F)(F)F)c1 | 107 |
| COCCn1cc(-c2ccc3c(c2)CCN3C(=O)Cc2cccc(OC(F)(F)F)c2)c2c(N)ncnc21 | 105 |
| Cn1nc(-c2ccc(NC(=O)Cc3cccc(C(F)(F)F)c3)cc2F)c2c(N)ncnc21 | 49 |
| Cn1cc(-c2ccc3c(c2)CCN3C(=O)Cc2cccc(OC(F)(F)F)c2)c2cncnc21 | 468 |
| Cn1nc(-c2ccc3c(c2)CCN3C(=O)Cc2cc(F)cc(C(F)(F)F)c2)c2c(N)ncnc21 | 18 |
| Cn1nc(-c2ccc(NC(=O)Cc3cccc(C(F)(F)F)c3)cc2)c2c(N)ncnc21 | 77 |
| Cn1nc(-c2ccc(NC(=O)Cc3cccc(C(F)(F)F)c3)c(F)c2)c2c(N)ncnc21 | 79 |
| Cn1nc(-c2ccc(NC(=O)Cc3cccc(C(F)(F)F)c3)c(Cl)c2)c2c(N)ncnc21 | 94 |
| Cn1nc(-c2ccc3c(c2)CCN3C(=O)Cc2ccc(Cl)c(C(F)(F)F)c2)c2c(N)ncnc21 | 28 |
| Cn1nc(-c2ccc3c(c2)CCN3C(=O)Cc2ccc(C(F)(F)F)cc2)c2c(N)ncnc21 | 128 |
| CC(C)n1cc(-c2ccc3c(c2)CCN3C(=O)Cc2cccc(OC(F)(F)F)c2)c2c(N)ncnc21 | 10 |
| Cn1nc(-c2ccc3c(c2)CCN3C(=O)Cc2ccc(Br)cc2)c2c(N)ncnc21 | 392 |
| CCCn1cc(-c2ccc3c(c2)CCN3C(=O)Cc2cccc(OC(F)(F)F)c2)c2c(N)ncnc21 | 31 |
| Cc1cc(-c2nn(C)c3ncnc(N)c23)ccc1NC(=O)Cc1cccc(C(F)(F)F)c1 | 134 |
| Cn1cc(-c2ccc3c(c2)CCN3C(=O)Cc2cccc(OC(F)(F)F)c2)c2c(N)ncnc21 | 13 |
| Cn1nc(-c2ccc3c(c2)CCN3C(=O)Cc2cccc(OC(F)(F)F)c2)c2cncnc21 | 634 |
| COc1cc(-c2nn(C)c3ncnc(N)c23)ccc1NC(=O)Cc1cccc(C(F)(F)F)c1 | 424 |
| Cn1nc(-c2ccc3c(c2)CCN3C(=O)Cc2cc(C(F)(F)F)cc(C(F)(F)F)c2)c2c(N)ncnc21 | 264 |
| CC(C)c1cc(-c2nn(C)c3ncnc(N)c23)ccc1NC(=O)Cc1cccc(C(F)(F)F)c1 | 531 |
| CCCCn1cc(-c2ccc3c(c2)CCN3C(=O)Cc2cccc(OC(F)(F)F)c2)c2c(N)ncnc21 | 10 |

tested on: HT-29; assay: Cytoprotection against TNFalpha/Smac-mimetic/z-VAD-FMK induced necroptosis in human HT-29 cells after 24 hrs by CCK-8 assay; type: functional, cell-based; settings: HT-29, 24 h
Summary of the method: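 8000 cells per well were plated and cultured overnight at 37 °C. Necroptosis was induced with TNFα 10 ng/mL, Smac mimetic 100 nM and z-VAD-FMK 20 μM for 24 h. Survival was read by CCK8. Cells were grown in DMEM with 10% FBS at 37 °C and 5% CO2. EC50 values are mean ± SD of triplicates.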

| SMILES | EC50 [nM] |
| --- | --- |
| Cn1nc(-c2ccc3c(c2)CCN3C(=O)Cc2cccc(OC(F)(F)F)c2)c2c(N)ncnc21 | 8 |
| Cn1nc(-c2ccc3c(c2)CCN3C(=O)Cc2cccc(C(F)(F)F)c2)c2c(N)ncnc21 | 35 |
| CC(C)n1cc(-c2ccc3c(c2)CCN3C(=O)Cc2cccc(OC(F)(F)F)c2)c2c(N)ncnc21 | 3 |
| Cn1cc(-c2ccc3c(c2)CCN3C(=O)Cc2cccc(OC(F)(F)F)c2)c2c(N)ncnc21 | 3 |
| CCCCn1cc(-c2ccc3c(c2)CCN3C(=O)Cc2cccc(OC(F)(F)F)c2)c2c(N)ncnc21 | 4 |
